Assay outcomes (PubChem)
DNA FID counter – compounds displacing fluorescent DNA intercalator, primary screen, artefact control for HCV NS3 helicase inhibitor project, biochemical, FID fluorescence; DNA fluorescent intercalator displacement; inhibition, % at 7.9 µM; actives 0.17% (n = 290,000); in the data active = inhibition above about 37%;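 note: 0% = vehicle and 100% = reference compound; higher means more ethidium bromide displaced from hairpin DNA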
core dimer inh – inhibitors of HCV core protein dimerization, primary screen, biochemical, TR-FRET, high-throughput; TR-FRET GST/Flag-core106 dimerization, 1536-well; inhibition, % at 5 µM; actives 0.33% (n = 300,000); AID 1899, 2009;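 active = inhibition above the mean of all tested compounds plus 3 SD, set per screening campaign, cut at about 45% in these data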
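Test system: GST/Flag-tagged HCV core106 proteins; Medium: KF-containing HEPES buffer, pH 7.45, DTT, CHAPS, BSA; Times: compound-protein-antibody incubation 4 h at 22.5 °C; Detection: TR-FRET 671 and 617 nm emission; Benchmarks: wells lacking GST-core106 and wells with excess unlabelled core106.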
MEX-5 binding – MEX-5 zinc finger RNA-binding disruptors – biochemical, C. elegans, fluorescence polarization, MLPCN library, primary screen; Zinc finger protein mex-5 (Caenorhabditis elegans), Q9XUB2; MEX-5/FITC-TCR2 RNA binding; active compounds read low; activity score (negative = inhibition of binding), % at 10 µM; actives 0.38% (n = 300,000); AID 1832, 2009;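 active = inhibition past about -25% in most replicates, and total fluorescence under double the plate's negative control median, limit read from the data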;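 note: 0% = DMSO and -100% = 5 µM competing unlabeled TCR2 RNA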
CendR NRP1 mod – modulators of CendR peptide binding to NRP-1, primary screen, biochemical, fluorescence polarization, uHTS. Neuropilin-1 (Homo sapiens), O14786. FAM-RPARPAR peptide binding to NRP-1. inhibition, % at 25 µM. actives 0.85% (n = 360,000);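 active = inhibition or corrected inhibition above about 18%, plus a signal ratio from 0.5 to 1.5, limit read from the data, passing the limit was not always enough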
Target sequence (O14786 whole entry, looked up): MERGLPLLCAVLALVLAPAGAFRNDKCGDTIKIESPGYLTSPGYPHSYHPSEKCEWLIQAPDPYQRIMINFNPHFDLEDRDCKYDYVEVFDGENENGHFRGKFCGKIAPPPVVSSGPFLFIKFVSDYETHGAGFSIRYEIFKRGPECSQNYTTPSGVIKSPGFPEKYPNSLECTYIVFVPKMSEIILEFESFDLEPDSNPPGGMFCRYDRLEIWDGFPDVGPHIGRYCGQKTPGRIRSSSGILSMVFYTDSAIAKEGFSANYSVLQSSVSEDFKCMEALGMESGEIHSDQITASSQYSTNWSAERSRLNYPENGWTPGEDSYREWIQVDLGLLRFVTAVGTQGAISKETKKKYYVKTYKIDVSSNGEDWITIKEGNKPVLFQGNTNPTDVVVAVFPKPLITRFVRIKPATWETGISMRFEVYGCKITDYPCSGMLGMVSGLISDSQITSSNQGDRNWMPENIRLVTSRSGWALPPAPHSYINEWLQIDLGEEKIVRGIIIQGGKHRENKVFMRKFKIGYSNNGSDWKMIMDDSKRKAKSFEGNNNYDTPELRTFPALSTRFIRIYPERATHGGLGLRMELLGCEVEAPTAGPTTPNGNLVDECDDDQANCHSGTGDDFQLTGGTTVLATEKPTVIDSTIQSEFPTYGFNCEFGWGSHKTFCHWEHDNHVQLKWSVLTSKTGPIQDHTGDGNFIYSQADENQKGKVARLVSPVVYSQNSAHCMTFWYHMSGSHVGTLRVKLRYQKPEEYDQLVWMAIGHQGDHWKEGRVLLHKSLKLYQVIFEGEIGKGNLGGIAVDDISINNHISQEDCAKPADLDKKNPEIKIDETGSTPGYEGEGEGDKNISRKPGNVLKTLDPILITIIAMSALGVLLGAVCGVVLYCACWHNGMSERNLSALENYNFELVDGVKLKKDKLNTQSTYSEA
Starred values were filed as active, the others as inactive; · = no result shown. In the library only some 1.5% were active in any assay of this set; here they are far more common.

SMILES | DNA FID counter | core dimer inh | MEX-5 binding | CendR NRP1 mod
O=S(=O)(Nc1ccc(O)c2ccccc12)c1ccc(Br)cc1 | -13 | 5 | -27* | ·
Cc1cccc(C(=O)N2CCc3cc(-c4nc(NC(=O)CN5CCCC5)sc4C)ccc32)c1 | -19 | 4 | 0 | 9
N=c1c(S(=O)(=O)c2ccc(Cl)cc2)cc2c(=O)n3ccccc3nc2n1CCN1CCOCC1 | -2 | 7 | -2 | -23
CC12CCC(CC1O)C2C(=O)O (stereo unspecified) | · | · | · | -2
Cc1[nH]nc(NNC(=O)c2ccccc2)c1[N+](=O)[O-] | -2 | -1 | -83* | 11
Cc1ccc(S(=O)(=O)/N=C2/NC(=O)/C(=C/c3ccc(Br)o3)S2)cc1 | -11 | 11 | · | -117
COC(=O)C1=CN(c2ccc(C)cc2)C(N)=C(C#N)C1c1ccc(OC)cc1 (stereo unspecified) | · | · | · | -4
CC1CC(C)CN(S(=O)(=O)c2cc3c4c(c2)CCN4C(=O)CC3)C1 (stereo unspecified) | · | 0 | 0 | 25*
CN1C(=O)c2ccccc2NC(=O)[C@]12O[C@@H]2c1cccc(O)c1 | · | -5 | -44* | -60
O=C1Nc2ccccc2-n2nnnc2C1N1CCN(c2ccc(C(F)(F)F)cn2)CC1 (stereo unspecified) | · | · | · | 5
O=C(NCc1ccco1)c1ccc(OC2CCN(Cc3ccccn3)CC2)cc1 | · | · | · | 1
N#Cc1c(-c2ccc(Cl)cc2)c2c([nH]c1=O)-c1ccccc1OC2 | -15 | 6 | -28* | 4
O=C(CCSc1ccc(Cl)cc1)c1ccco1 | -4 | -3 | -1 | 3
COc1ccc(S(=O)(=O)Nc2cc3c4c(c2)CCN4C(=O)CC3)cc1C | · | 2 | -5 | -2
OCCCc1nc2n(n1)C(c1cccs1)C=C(c1ccc(Br)cc1)N2 (stereo unspecified) | -16 | 3 | -68* | ·
Cn1c(NCCc2ccncc2)nc2cc(-c3cccc(C(F)(F)F)c3)sc2c1=O | · | · | · | 6
Cc1c(NC(=O)c2cc(-c3ccccc3)nc3ccccc23)c(=O)n(-c2ccccc2)n1C | · | · | · | 1
COC(=O)N[C@@H]1C[C@H]2[C@@H]3CC[C@H]4C[C@@H](OC)CC[C@]4(C)[C@H]3CC[C@@]12C | · | · | · | 20
c1ccc(Nc2nc(NCC3CCCO3)c3ccccc3n2)cc1 (stereo unspecified) | 22 | -1 | -2 | 3
COc1ccc(N2CCN(C(=O)c3cn(C)c(=O)c4c3c3ccccc3n4C)CC2)cc1 | -31 | 3 | -3 | -7
CCCCNC(=O)C1(C)CCN1C(=O)c1cccc(OC(C)=O)c1C (stereo unspecified) | · | · | · | -10
O=C(COC(=O)c1cc2c(s1)CCC2)Nc1ccc(F)cc1 | -13 | 50* | 0 | -13
CCCc1nc2c(C)cc(Br)cn2c1Cc1ccccc1C(F)(F)F | · | · | · | -17
O=C(c1ccc(Cl)c(Cl)c1)N1CCC(=O)N([C@H](COCc2ccc(Cl)cc2)Cc2ccccc2)CC1 | · | · | · | 4
COc1ccc(NC(=O)C2(C)Cc3c(-c4ccc(NC(C)=O)cc4)ccnc3O2)cc1OC (stereo unspecified) | · | · | · | 0
SMILES | DNA FID counter | core dimer inh | MEX-5 binding | CendR NRP1 mod
C=CCn1cc(CN2CCC(C(=O)Nc3cccc(-c4cccc(F)c4)c3)CC2)c(C)n1 | 20 | 7 | -1 | 0
O=c1oc2c3c4c(cc2s1)CCCN4CCC3 | -3 | 18 | -32* | 36*
CCc1c(C)nc(SCC(=O)N2CCN(c3ccccc3OC)CC2)[nH]c1=O | 2 | -3 | 3 | -1
Cc1ccc(NC(=O)c2sc3ncn(CC(=O)N4CCOCC4)c(=O)c3c2C)c(Br)c1 | -15 | -1 | 0 | 16
CC(NC(=O)CSc1nc2c(c(C(F)(F)F)n1)CCc1ccccc1-2)c1ccccc1 (stereo unspecified) | 0 | 18 | 0 | 28*
O=C1NN=C2CCCCCCC12 (stereo unspecified) | · | · | · | 4
CCOC(=O)/C=C/c1cccc(C)c1O | · | · | · | 6
Brc1cc(Br)c2ncnc(N3CCCCC3)c2c1 | -12 | 61* | -1 | 7
CC(C)N(C(=O)c1ccc(Cc2cn(C)c3ccccc23)nc1)C(C)C | · | · | · | 4
O=C(NC1CCN(Cc2ccccc2)CC1)C1CCN(S(=O)(=O)c2cccc3nsnc23)CC1 | 14 | -1 | -4 | -10
Cc1nn(-c2ccccc2)c(C)c1C(=O)OCC(=O)N1c2ccccc2NC(=O)C1(C)C | -13 | 2 | 3 | 30*
CCCN(C(=O)Cn1c(C(F)(F)F)nc2ccccc21)C1CCS(=O)(=O)C1 (stereo unspecified) | · | -5 | -1 | 45*
Cc1cccc(-n2c(C)nc3cc(C(=O)NCCN4CCOCC4)ccc32)c1 | · | · | · | -1
O=C(Nc1cccc(F)c1)NC1(C(=O)N2CCC(O)CC2)CCCCC1 | -3 | 6 | 0 | 24*
COc1cc(/C=N/S(=O)(=O)CCc2ccccc2)cc(OC)c1O | -3 | -13 | -1 | 39*
COc1ccc(NC(=O)Cn2c([N+](=O)[O-])cnc2C)c(OC)c1 | · | · | · | 3
Cc1nc(S/C(=C/c2ccc(-c3ccc(C(=O)O)cc3)o2)C(=O)O)n[nH]1 | -15 | -25 | -80* | -89
Cc1cc(C)c(NC(=O)C2C(=O)Nc3ccccc3C(=O)N2C(C)(C)C)c(C)c1 (stereo unspecified) | · | · | · | 4
OC(Cc1ccccc1)c1ncc(-c2ccc3ccccc3c2)[nH]1 (stereo unspecified) | · | · | · | 2
COc1ccc(Nc2nc(=O)c3cc([N+](=O)[O-])ccc3s2)cc1 | 2 | · | 1 | -12
CCCC(c1nnnn1CC1CCCO1)N1CCN(c2nc3ccccc3s2)CC1 (stereo unspecified) | -31 | 4 | 1 | -5
c1ccc2c(CNc3ccc(CNc4ncn[nH]4)cc3)cccc2c1 | -9 | -4 | -1 | 32*
Cc1ccc(NC(=O)CCC(=O)N2CCN(S(=O)(=O)c3ccc(C)cc3)CC2)cc1 | · | · | · | 45*
Cc1ccc(NC(=O)c2sc3nc4c(c(-c5ccco5)c3c2N)CCC4)cc1 | -13 | 10 | -55* | -53
COc1ccc(N2CCN(Cc3nnnn3C3CCCCC3)CC2)cc1 | -21 | -3 | 0 | 23*
C[C@@H]1ON(C)[C@H]2C[C@H]3c4[nH]c5ccc(-c6ccc7c(c6)OCO7)cc5c4CCN3C[C@@H]12 | · | · | · | -7
COc1cc(OC)cc(-c2noc(-c3csc([C@@H]4C[C@H](O)[C@@H](CO)O4)n3)n2)c1 | · | · | · | -12
